Screening results (PubChem BioAssay)
LYP inh 2: PTPN22 phosphatase inhibitors, primary screen, biochemical, DiFMUP fluorescence, 2 µM; Tyrosine-protein phosphatase non-receptor type 22 (Homo sapiens), Q9Y2R2; recombinant LYP catalytic domain; inhibition, % at 2 µM; 0.21% of 96,000 active;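 active = inhibition at 2 µM at or above a set limit, the screen mean plus 3 SD, cut at about 24% in these data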
FAK blocker: FAK kinase inhibitors, primary screen, biochemical | Focal adhesion kinase 1 (Homo sapiens), Q05397 | biochemical FAK kinase activity assay | inhibition, %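 (tested at 7 µM)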 | 0.84% of 97,000 active | AID 727, 2007; in the data active = inhibition above about 19%
LYP act: LYP phosphatase activators, primary screen, biochemical, DiFMUP fluorescence, 2 µM. Tyrosine-protein phosphatase non-receptor type 22 (Homo sapiens), Q9Y2R2. AID 697, 2007. recombinant LYP; 0 = plate median, 100 = signal doubled. 0.11% of 96,000 active. activation, % at 2 µM;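 active = activation at 2 µM above a set limit, the mean plus 5 SD, cut at about 37% in these data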
Rev-RRE block: HIV-1 Rev-RRE binding inhibitors, primary screen, biochemical, FRET, protein-RNA interaction | inhibition, % at 8 µM | 0.79% of 97,000 active | P05866 | Rev peptide-RRE RNA binding;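 active = inhibition above the screen-wide mean plus 3 SD, cut at about 35% in these data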
Target sequence (P05866 whole entry, looked up): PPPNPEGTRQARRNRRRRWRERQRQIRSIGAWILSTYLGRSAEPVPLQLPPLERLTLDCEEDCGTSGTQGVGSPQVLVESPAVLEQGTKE
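Probe or stimulus: fluorescein-Rev peptide as binding partner; assay system: Cy5-tagged RRE RNA duplex with fluorescein-tagged Rev peptide; timing: 5 min compound–RNA preincubation, then 15 min with peptide, 25 °C; medium: HEPES pH 7.5 buffer with KCl, MgCl2, NaCl and EDTA; signal: fluorescein-to-Cy5 FRET, 480 nm excitation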
Each line names hits and unclear results; the compound was inactive in the other large screens; [ ] = another dose, or the depositor's remark. A selection: hits, their analogues and other compounds. The true share with any hit is near 1.8%.

O=C(NCc1ccccc1)c1ccc(-c2ccc(F)cc2)o1	none
N#CC1=C(N)Oc2n[nH]c(-c3cccs3)c2C1c1ccco1 (centres undefined)	Rev-RRE block 60.0
O=S(=O)(Nc1nc(-c2sccc2Cl)cs1)c1cc(Cl)ccc1Cl	LYP inh 2 26.4
CSc1nc(NCc2ccco2)c2c3c(sc2n1)CN(C)CC3	none
COc1ccc(/C=C/C(=O)c2c(O)cc(C)oc2=O)c(OC)c1	Rev-RRE block 89.5[fluorescence artefact?]
O=C(CNc1ccccc1)N/N=C/c1cc([N+](=O)[O-])ccc1N1CCCC1	none
COc1ccc2nc(SCC(=O)Nc3ccccc3C)[nH]c2c1	none
COc1cc2cc3c(N)c(C(=O)Nc4sc(C)c(C)c4C#N)sc3nc2cc1OC	Rev-RRE block 99.5[fluorescence artefact?]
O=C(c1csc2c1CCCC2)N1CCN(c2cccc(C(F)(F)F)c2)CC1	none
COc1ccc(-c2cn[nH]c2N)cc1	none
CCCCc1ccc(Nc2ncnc3nc[nH]c23)cc1	none
O=C(CSc1nc2ccccc2c(=O)n1NC(=O)Cc1ccccc1)NCc1ccccc1Cl	none
Cc1cc(C)c(OCCCCNCc2ccccc2)c(Cl)c1	none
COc1cc2cc3c(N)c(C(=O)NCc4ccco4)sc3nc2cc1OC	none
CN1CCC(=NNC(=O)C(=O)NC(C)(C)C)CC1	none
CC(=O)Nc1nc2n(n1)C(c1ccc(F)cc1)C=C(c1ccccc1)N2 (centres undefined)	Rev-RRE block 56.3
Cc1ccc2c(CN3CCCc4ccccc43)cc(=O)oc2c1C	Rev-RRE block 56.9
CS(=O)(=O)Nc1nc2n(n1)C(c1ccccc1)C=C(c1ccc(Br)cc1)N2 (centres undefined)	Rev-RRE block 60.9
CCC(=O)Nc1nc2n(n1)C(c1ccc(OC)cc1)C=C(c1ccccc1)N2 (centres undefined)	Rev-RRE block 44.6
c1nc(N2CCCC2)c2[nH]cnc2n1	FAK blocker 33.8
COc1ccc(OCCCc2c(C)n[nH]c2C)cc1	none
Cc1ccc2nc3sc(C(=O)NCc4ccco4)c(N)c3cc2c1	Rev-RRE block 37.4
COCCCNc1ncnc2c1[nH]c1ccccc12	LYP inh 2 33.6
O=C(c1cccc(C(=O)N2CCN(c3ncccn3)CC2)c1)N1CCN(c2ncccn2)CC1	none
O=C(NCCOC12CC3CC(CC(C3)C1)C2)c1cccc(Br)c1	none
Cc1c(-n2cc(C(=O)c3cc(Cl)ccc3O)cc(C#N)c2=O)c(=O)n(-c2ccccc2)n1C	Rev-RRE block 82.7[fluorescence artefact?]
O=C(N1CCOCC1)N1CCN(C(=O)N2CCOCC2)CC1	none
Cc1ccc(O)c(C(=O)c2cc(C#N)c(=O)n(-c3c(C)n(C)n(-c4ccccc4)c3=O)c2)c1	Rev-RRE block 79.4
CSc1nc2n(n1)C(c1ccccn1)C1=C(CC(C)(C)CC1=O)N2 (centres undefined)	none
CCOC(=O)CSc1nc(C)c2ccccc2n1	none
COc1ccc(C2C=C(c3ccc(Cl)cc3)Nc3nc(NC(C)=O)nn32)cc1 (centres undefined)	Rev-RRE block 77.9
O=C1/C(=C/c2ccc(N3CCCC3)cc2)NC(=S)N1C1CC1	Rev-RRE block 137.4[fluorescence artefact?]
CCNC(=O)/C(=C/c1ccco1)NC(=O)/C=C/c1ccccc1	none
N#CC1=C(N)C(C#N)(C#N)C(c2ccc[nH]2)C2CCCC=C12 (centres undefined)	Rev-RRE block 63.3
O=C1C(C2=C(O)c3ccccc3C2=O)=Nc2ccccc21	none
COc1ccc(Br)cc1C(=O)Nc1cccc(-c2nnc(-c3ccco3)o2)c1	FAK blocker 65.9
O=C(CSc1nnc(-c2ccc(Cl)s2)o1)N1CCCc2ccccc21	LYP inh 2 24.5
N#Cc1c(Sc2ncc(C(F)(F)F)cc2Cl)nsc1C/C=N\OCc1ccccc1Br	Rev-RRE block 69.2
Cc1cc2c(cc1C)NC(c1c(C)n(C)n(-c3ccccc3)c1=O)C1=C(CC(C)(C)CC1=O)N2 (centres undefined)	Rev-RRE block 107.2[fluorescence artefact?]
COc1ccc(CNC(=O)c2ccc(S(=O)(=O)N3CCCC3)cc2)cc1OC	none
CC(=O)Nc1nc2n(n1)C(c1ccccc1)C=C(c1ccccc1)N2 (centres undefined)	none
CC1(C)Oc2ccc3ccc(=O)oc3c2-c2cn[nH]c21	FAK blocker 24.2
Cc1ccccc1CSCC(Nc1ccc(C(=O)O)cc1[N+](=O)[O-])C(=O)O (centres undefined)	none
CCN(CC)CCNc1ncnc2c1[nH]c1ccc(OC)cc12	none
COc1ccc(O)c(C(=O)c2cc(C#N)c(=O)n(-c3c(C)n(C)n(-c4ccccc4)c3=O)c2)c1	Rev-RRE block 91.8[fluorescence artefact?]
CCOc1cc(-c2ccc(N)c(OCC)c2)ccc1N	Rev-RRE block 84.2
CCCCC1(C)OC(=O)C(=Cc2ccc(N(C)C)cc2)C(=O)O1 (centres undefined)	Rev-RRE block 53.8
CCOC(=O)Nc1ccc(S(=O)(=O)Nc2cc(C)on2)cc1	none
CCCc1cc(C(N)=O)c(NC(=O)C2CCCO2)s1 (centres undefined)	none
CCCCCCCCC(=O)N/N=C(\C)c1cccnc1	none
CC1CCN(C(=O)N2c3ccccc3Sc3ccccc32)CC1	none
N#Cc1cc(C(=O)c2cc(Br)ccc2O)cn(C2CCCCC2)c1=O	none
CCCCn1c(=O)[nH]c2ccccc21	none
COc1cc(/C=C/C(=O)c2c(O)cc(C)oc2=O)cc(OC)c1O	Rev-RRE block 38.3
CCc1nc(SCC(=O)c2cccs2)c2oc3ccccc3c2n1	none
CNc1nc2[nH]c(=O)c3c(c2s1)OC(N)=C(C#N)C3c1cccc(F)c1 (centres undefined)	Rev-RRE block 99.1[fluorescence artefact?]
O=C(Nc1nc2n(n1)C(c1ccccc1)C=C(c1ccccc1)N2)c1ccco1 (centres undefined)	Rev-RRE block 45.6
CSc1nc(SCC(=O)NCc2ccco2)c2c3c(sc2n1)CN(C)CC3	FAK blocker 21.6
Cc1c(-n2cc(C(=O)c3cc(Br)ccc3O)cc(C#N)c2=O)c(=O)n(-c2ccccc2)n1C	Rev-RRE block 74.3[fluorescence artefact?]
COc1ccccc1N1CCN(S(=O)(=O)c2ccc3c4c(cccc24)C(=O)N3C)CC1	none
O=C(c1nc2n(n1)C(c1ccc(Cl)cc1)C=C(c1ccccc1)N2)N1CCOCC1 (centres undefined)	Rev-RRE block 118.1[fluorescence artefact?]
COc1ccccc1N(CCC#N)C(=O)CSc1nc(-c2ccccc2)cn1N	none
O=C(CC1Nc2ccccc2NC1=O)c1ccccc1 (centres undefined)	Rev-RRE block 73.3
